Measured values published in ChEMBL document CHEMBL4257497, “Design, synthesis and biological evaluation of novel 1,3-diarylpyrazoles as cyclooxygenase inhibitors, antiplatelet and anticancer agents” (Medchemcomm, 2018).

Tests used:
[1] = biological target: T1, COX1 (Prostaglandin G/H synthase 1) (Ovis aries, UniProt P05979); test: Inhibition of sheep COX1 at 10 uM assessed as reduction in PGE2 formation using arachidonic acid as substrate by enzyme immunoassay relative to control; conditions: probe arachidonic acid
T1 sequence (P05979 whole entry): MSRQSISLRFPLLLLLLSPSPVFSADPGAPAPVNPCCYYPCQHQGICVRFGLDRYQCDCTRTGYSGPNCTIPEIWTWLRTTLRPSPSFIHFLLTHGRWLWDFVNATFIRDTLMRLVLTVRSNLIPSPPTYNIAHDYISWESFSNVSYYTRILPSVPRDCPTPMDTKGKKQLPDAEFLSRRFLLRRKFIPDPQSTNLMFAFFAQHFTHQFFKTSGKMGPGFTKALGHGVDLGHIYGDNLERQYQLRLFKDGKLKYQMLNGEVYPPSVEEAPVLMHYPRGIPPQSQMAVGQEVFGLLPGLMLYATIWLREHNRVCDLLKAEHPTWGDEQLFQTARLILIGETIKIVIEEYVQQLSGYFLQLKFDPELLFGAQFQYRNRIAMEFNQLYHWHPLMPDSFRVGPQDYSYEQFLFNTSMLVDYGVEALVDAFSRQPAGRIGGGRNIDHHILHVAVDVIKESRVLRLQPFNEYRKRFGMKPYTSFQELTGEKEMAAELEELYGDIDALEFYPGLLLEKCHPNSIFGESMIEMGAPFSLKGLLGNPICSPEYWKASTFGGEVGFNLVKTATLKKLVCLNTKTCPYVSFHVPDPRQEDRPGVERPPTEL
In short: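 Recombinant ovine COX-1, test agent at 10 μM, arachidonic acid as substrate. PGE2 formed is measured by competitive EIA (PGE2–acetylcholinesterase tracer, monoclonal anti-PGE2, Ellman's reagent, absorbance 412 nm) and quantified from an 8-point PGE2 standard curve. Result given as % inhibition of enzyme activity.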

Platelet [2] = test: Antiplatelet activity in human platelet rich plasma assessed as inhibition of arachidonic acid-induced platelet aggregation at 100 uM preincubated for 5 mins followed by arachidonic acid addition measured for 3 mins by aggregometric analysis relative to control; assay type: functional
In short: (§1)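 Citrated venous blood (3.2% citrate, 1:9) from healthy donors free of antiplatelet drugs for 10 days; PRP from 800 rpm 10 min spin, PPP from 1500 rpm 10 min; count set to 3.8 × 10^5 platelets […]. PRP stirred at 1100 rpm, 37 °C; compound in DMSO (1% carrier) 5 min before agonist (AA final 700 μM; collagen 5 μg ml−1). Turbidimetric read, triplicate; % inhibition versus DMSO-treated maximum aggregation.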

Platelet [3] = test: Antiplatelet activity in human platelet rich plasma assessed as inhibition of collagen-induced platelet aggregation at 100 uM preincubated for 5 mins followed by arachidonic acid addition measured for 3 mins by aggregometric analysis relative to control; assay type: functional; in short: as §1
Huh-7 = test: Cytotoxicity against human HuH7 cells after 72 hrs by SRB assay; assay type: functional, cell-based
In short: (§2)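 Cells cultured in DMEM with 10% FBS, 1% non-essential amino acids, penicillin/streptomycin, 37 °C, 5% CO2. 2000–3000 cells per well seeded, grown 24 h, then exposed 72 h to compound (DMSO) at 40, 20, 10, 5, 2.5 μM. TCA fixation, 0.4% SRB stain, unbound dye washed off with 1% acetic acid, bound dye dissolved in 10 mM Tris base, absorbance 515 nm. IC50 against DMSO controls, triplicate.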

MCF7 = test: Cytotoxicity against human MCF7 cells after 72 hrs by SRB assay; assay type: functional, cell-based; in short: as §2
HCT-116 = test: Cytotoxicity against human HCT116 cells after 72 hrs by SRB assay; assay type: functional, cell-based; in short: as §2
Platelet [4] = test: Antiplatelet activity in human platelet rich plasma assessed as inhibition of arachidonic acid-induced platelet aggregation preincubated for 5 mins followed by arachidonic acid addition measured for 3 mins by aggregometric analysis; assay type: functional, cell-based
[5] = Homo sapiens, Huh-7, 72 h, read-out: IC50
[6] = Homo sapiens, MCF7, 72 h, read-out: IC50
[7] = Homo sapiens, HCT-116, 72 h, read-out: IC50

SMILES	inhibition at 10 µM [1] [%]	inhibition at 100 µM (Platelet [2]) [%]	inhibition at 100 µM (Platelet [3]) [%]	IC50 (Huh-7; [5]) [µM]	IC50 (MCF7; [6]) [µM]	IC50 (HCT-116; [7]) [µM]	IC50 (Platelet [4]) [µM]	IC50 (Huh-7; huh-7)	IC50 (HCT-116; hct-116)	IC50 (MCF7; mcf7)
O=C(/C=C/c1cn(-c2ccccc2)nc1-c1ccncc1)NCCc1ccncc1	26.6	71.4	74.6	6.5	11	7.1	–	–	–	–
CS(=O)(=O)c1ccc(-n2cc(/C=C/C(=O)NCCc3ccccn3)c(-c3cccnc3)n2)cc1	54.6	90.7	78.7	–	14.3	–	10.1	Not Active	Not Active	–
Cc1nccn1CCNC(=O)/C=C/c1cn(-c2ccccc2)nc1-c1cccnc1	2.46	0	15.5	25.6	21.8	20	–	–	–	–
O=C(/C=C/c1cn(-c2ccccc2)nc1-c1cccnc1)NCc1cccnc1	5.56	1.26	63.3	21	30.9	21.6	–	–	–	–
CS(=O)(=O)c1ccc(-n2cc(/C=C/C(=O)NCCc3ccncc3)c(-c3cccnc3)n2)cc1	7.95	100	71.8	38.7	–	19.8	21.4	–	–	Not Active
Cc1nccn1CCCNC(=O)/C=C/c1cn(-c2ccc(S(C)(=O)=O)cc2)nc1-c1cccnc1	36.8	19.5	11.1	–	–	–	–	Not Active	Not Active	Not Active
O=C(/C=C/c1cn(-c2ccccc2)nc1-c1ccncc1)NCCCn1ccnc1	12.6	90.6	88.9	6.8	–	18.5	33.6	–	–	Not Active
O=C(/C=C/c1cn(-c2ccccc2)nc1-c1ccncc1)NCc1ccncc1	5.82	4.96	50.1	32.6	–	19.9	–	–	–	Not Active
CS(=O)(=O)c1ccc(-n2cc(/C=C/C(=O)NCc3ccccn3)c(-c3cccnc3)n2)cc1	10.7	8.92	59.8	24.7	–	27	–	–	–	Not Active
O=C(/C=C/c1cn(-c2ccccc2)nc1-c1ccncc1)NCCc1cccnc1	9.37	93.7	86.9	–	16.1	14.6	29.1	Not Active	–	–
O=C(/C=C/c1cn(-c2ccccc2)nc1-c1cccnc1)NCCc1ccncc1	10.2	11.3	75.9	14.5	–	26.7	–	–	–	Not Active
Cc1nccn1CCNC(=O)/C=C/c1cn(-c2ccccc2)nc1-c1ccncc1	16.9	2.54	35	21	–	12.6	–	–	–	Not Active
O=C(/C=C/c1cn(-c2ccccc2)nc1-c1cccnc1)NCCc1cccnc1	0.45	0	76.6	8.1	30.8	16.9	–	–	–	–
O=C(/C=C/c1cn(-c2ccccc2)nc1-c1cccnc1)NCc1ccccn1	11.3	0	56.5	18.5	27.8	24.5	–	–	–	–
O=C(/C=C/c1cn(-c2ccccc2)nc1-c1cccnc1)NCCCn1ccnc1	0.12	16.1	86.5	14.3	15.4	17.6	–	–	–	–
CS(=O)(=O)c1ccc(-n2cc(/C=C/C(=O)NCc3ccncc3)c(-c3cccnc3)n2)cc1	12.5	6.2	40.9	–	–	31.7	–	Not Active	–	Not Active
O=C(/C=C/c1cn(-c2ccccc2)nc1-c1cccnc1)NCc1ccncc1	11.6	4.54	36.6	24.4	–	–	–	–	Not Active	Not Active
Cc1nccn1CCCNC(=O)/C=C/c1cn(-c2ccccc2)nc1-c1ccncc1	5.41	7.91	41.3	21.1	–	10.8	–	–	–	Not Active
CS(=O)(=O)c1ccc(-n2cc(/C=C/C(=O)NCCc3cccnc3)c(-c3cccnc3)n2)cc1	1.31	14.6	70.3	–	–	–	–	Not Active	Not Active	Not Active
Cc1nccn1CCNC(=O)/C=C/c1cn(-c2ccc(S(C)(=O)=O)cc2)nc1-c1cccnc1	29.6	14.3	8.6	–	–	–	–	Not Active	Not Active	Not Active
O=C(/C=C/c1cn(-c2ccccc2)nc1-c1ccncc1)NCCc1ccccn1	13.1	100	41.9	27.3	12.2	–	32.8	–	Not Active	–
O=C(/C=C/c1cn(-c2ccccc2)nc1-c1ccncc1)NCc1ccccn1	5.96	100	41.6	14.7	–	20.4	78.3	–	–	Not Active
O=C(/C=C/c1cn(-c2ccccc2)nc1-c1cccnc1)NCCc1ccccn1	3.21	3.68	21.9	18.9	24.9	14.2	–	–	–	–
O=C(/C=C/c1cn(-c2ccccc2)nc1-c1ccncc1)NCc1cccnc1	13.7	43.3	63.4	–	–	14.6	–	Not Active	–	Not Active
CS(=O)(=O)c1ccc(-n2cc(/C=C/C(=O)NCc3cccnc3)c(-c3cccnc3)n2)cc1	13.1	90	64.1	–	–	–	49.8	Not Active	Not Active	Not Active
Cc1nccn1CCCNC(=O)/C=C/c1cn(-c2ccccc2)nc1-c1cccnc1	0.32	1.24	60.3	13.4	25.1	21.4	–	–	–	–
CS(=O)(=O)c1ccc(-n2cc(/C=C/C(=O)NCCCn3ccnc3)c(-c3cccnc3)n2)cc1	40.5	82.4	52.6	–	–	–	–	Not Active	Not Active	Not Active
CC(=O)Oc1ccccc1C(=O)O [ASPIRIN]	–	100	100	–	–	–	7.7	–	–	–
O=c1[nH]cc(F)c(=O)[nH]1 [FLUOROURACIL]	–	–	–	–	1.4	–	–	–	–	–
COc1ccc2c(c1)c(CC(=O)O)c(C)n2C(=O)c1ccc(Cl)cc1 [INDOMETHACIN]	69.5	–	–	–	–	–	–	–	–	–
